Results as given in the M2OR odorant receptor database.

tested on: T1, A0A140T8K0; settings: stereoisomer not certain
T1 sequence (whole entry): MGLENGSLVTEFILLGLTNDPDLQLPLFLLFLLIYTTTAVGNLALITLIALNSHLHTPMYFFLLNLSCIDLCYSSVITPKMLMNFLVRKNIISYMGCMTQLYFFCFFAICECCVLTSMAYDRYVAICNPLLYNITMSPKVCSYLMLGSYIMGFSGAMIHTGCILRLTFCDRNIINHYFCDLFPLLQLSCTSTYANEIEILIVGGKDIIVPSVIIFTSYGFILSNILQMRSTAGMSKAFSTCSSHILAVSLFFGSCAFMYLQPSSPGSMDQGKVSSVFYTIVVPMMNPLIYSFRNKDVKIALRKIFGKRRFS
Method in brief: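 Each entry records the cell line, G-protein, co-transfected protein and tags used. Methods varied with the source, often transient luciferase assays in mammalian cell lines. A receptor–molecule pair is called responsive (active) if the original authors judged its signal statistically different from baseline and non-responsive (inactive) otherwise.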

Odorant receptor agonist call, active:
CCCCCCCCOC=O

Odorant receptor agonist call, inactive:
CC(C)=C1CCC(C)CC1=O (configuration not stated)
C1CCOC1
CCCCC=O
OCCCCCCCCCO
CCCC=O
CCSSCC
Cc1ccccc1OC(=O)C(C)C
C=C(CC)CCCC(C)(C)O
OCCc1ccccc1
Cc1c(C)c(C)c(C=O)c(C)c1C
CC(=O)OC1(C)CCC23CC1C(C)(C)C2CCC3C (configuration not stated)
CCCCCCCCCCOC(C)=O
C=C(C)C1CCC2(C)OC2C1 (configuration not stated)
COc1ccccc1
CCc1occc(=O)c1O
CC1(C)CC(=O)CC(=O)C1
CC(C)CCN
CC(C)CS
CCC=CCCC=CC=O
CCCCCOC(=O)CCC
C=CC(C)=CCC=C(C)CCC=C(C)C
Cc1ccc2c(c1)OCC(=O)CO2
COc1nccnc1C
C=CC(=C)CCC=C(C)C
CC=CC(=O)C1=C(C)CCCC1(C)C
CNc1ccccc1C(=O)OC
Cc1ccc(OC(=O)C(C)C)cc1
CCCCCC(C)O (configuration not stated)
CC=C(C)C=O
CCCCCC=CCCC=O
CCOC(=O)C(C)CC (configuration not stated)
CCCCCCCCCCCO
Cc1ccc(C(C)C)cc1
C1CCOCC1
COC(OC)c1ccccc1
CCCCCCCOC(=O)C(C)C
